# Source: ChEMBL document CHEMBL3769319, “Antischistosomal activity of N,N'-arylurea analogs against Schistosoma japonicum” (Bioorg Med Chem Lett, 2016)
# pIC50: −log10 of the molar value. Calls of active or inactive are those of the source. The rule behind the calls is not given here.
# What was measured:
# [1] = test system: Schistosoma japonicum; test: Antischistosomal activity against juvenile stage of Schistosoma japonicum at 32 uM after 72 hrs by microscopy
# [2] = test system: Schistosoma japonicum; test: Antischistosomal activity against adult stage of Schistosoma japonicum infected in ICR mouse assessed as reduction of parasite burden at 200 mg/kg, po administered as single dose measured after 14 days; format: functional; set-up: scale not given: the % may be the effect or the level left
# In short: (§1)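 Mice with adult S. japonicum infection got one oral dose (200 or 400 mg/kg) as an ultrasound-aided corn oil suspension; one group got an HP-β-CD complex solution instead. Untreated infected mice served as controls, 5–6 per group. Worm counts (mean, SD) gave percent worm burden reduction against control.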
# [3] = test system: Schistosoma japonicum; test: Antischistosomal activity against adult stage of Schistosoma japonicum after 72 hrs by microscopy; format: functional, organism-based
# [4] = test system: Schistosoma japonicum; test: Antischistosomal activity against juvenile stage of Schistosoma japonicum after 72 hrs by microscopy; format: functional, organism-based
# In short: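 Juvenile S. japonicum were screened at 32 µM for 72 h. Compounds that killed worms were then tested three times in 2-fold serial dilutions from 32 to 2 µM, each incubated 72 h, and IC50 was calculated.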
# [5] = test system: Schistosoma japonicum; test: Antischistosomal activity against juvenile stage of Schistosoma japonicum infected in ICR mouse assessed as reduction of parasite burden at 200 mg/kg, po administered as single dose measured after 14 days; format: functional; set-up: scale not given: the % may be the effect or the level left
# [6] = test system: Schistosoma japonicum; test: Antischistosomal activity against juvenile stage of Schistosoma japonicum infected in ICR mouse assessed as reduction of parasite burden at 400 mg/kg, po administered as single dose measured after 14 days; format: functional; set-up: scale not given: the % may be the effect or the level left
# [7] = test system: Schistosoma japonicum; test: Antischistosomal activity against adult stage of Schistosoma japonicum infected in ICR mouse assessed as reduction of parasite burden at 400 mg/kg, po administered as single dose measured after 14 days; format: functional; set-up: scale not given: the % may be the effect or the level left
# In short: as §1
# [8] = test system: Schistosoma mansoni; test: Antischistosomal activity against Schistosoma mansoni infected in mouse assessed as reduction of parasite burden at 400 mg/kg, po administered as single dose; format: functional; set-up: scale not given: the % may be the effect or the level left
pIC50 [4],Compound,Activity [1],other results
,O=C(Nc1cnc(Cl)c(Cl)c1)Nc1cnc(Cl)c(Cl)c1,inactive,
,O=C(Nc1ccc(Cl)c(Cl)c1)C(=O)Nc1ccc(Cl)c(Cl)c1,inactive,
,CCCCNC(=O)Nc1ccc(Cl)c(Cl)c1,inactive,
5.55,O=C(Nc1ccc(Cl)c(C(F)(F)F)c1)Nc1ccc(Cl)c(C(F)(F)F)c1,,Activity [2]: 32.6%; pIC50 [3]: 5.66; Activity [5]: 33.4%
,C[C@H]1[C@H](OC(=O)CCC(=O)O)O[C@@H]2O[C@@]3(C)CC[C@H]4[C@H](C)CC[C@@H]1[C@@]24OO3 [ARTESUNATE],,Activity [6]: 72.4%
,Clc1nc(Nc2ccc(Cl)c(Cl)c2)nc(Nc2ccc(Cl)c(Cl)c2)n1,inactive,
5.33,O=C(Nc1ccc(F)c(F)c1)Nc1ccc(Cl)c(Cl)c1,,pIC50 [3]: 5.66; Activity [7]: 0%; Activity [6]: 27.8%
,O=C(Nc1cccnc1)Nc1cccnc1,inactive,
,O=C(Nc1ccccn1)Nc1ccccn1,inactive,
4.65,O=S(=O)(Nc1ccc(Cl)c(Cl)c1)Nc1ccc(Cl)c(Cl)c1,Active,
,COc1cccc(NC(=O)Nc2ccc(Cl)c(Cl)c2)c1,inactive,
,O=C(Nc1ccc(Cl)c(Cl)c1)Nc1ccccc1F,inactive,
,O=C1C(=O)N(c2ccc(Cl)c(C(F)(F)F)c2)C(=O)N1c1ccc(Cl)c(Cl)c1,inactive,
,S=C(Nc1ccc(Cl)c(Cl)c1)Nc1ccc(Cl)c(Cl)c1,inactive,
5.37,N#Cc1cc(NC(=O)Nc2ccc(Cl)c(Cl)c2)ccc1F,,pIC50 [3]: 5.66; Activity [7]: 11.4%; Activity [6]: 14.6%
,Clc1ccc(Nc2cc(Nc3ccc(Cl)c(Cl)c3)ncn2)cc1Cl,inactive,
4.89,O=C(Nc1ccc(Cl)c(Cl)c1)Nc1cccc2ccccc12,,
,COc1ccccc1NC(=O)Nc1ccc(Cl)c(Cl)c1,inactive,
,O=C(Nc1cccnc1)Nc1ccc(Cl)c(Cl)c1,inactive,
4.72,Clc1ccc(Nc2nc(Nc3ccc(Cl)c(Cl)c3)nc(N3CCOCC3)n2)cc1Cl,Active,

pIC50 [4],Compound,Activity [1],other results
4.65,O=C(Nc1ccccc1S(=O)(=O)N1CCOCC1)Nc1ccccc1S(=O)(=O)N1CCOCC1,,
5.15,O=C(Nc1ccc(F)c(F)c1)Nc1ccc(F)c(F)c1,,pIC50 [3]: 5.29; Activity [7]: 2.3%; Activity [6]: 6.4%
,O=C(C1CCCCC1)N1CC(=O)N2CCc3ccccc3C2C1 (stereo not drawn) [PRAZIQUANTEL],,Activity [7]: 90.7%
,Nc1ccc(NC(=O)Nc2ccc(Cl)c(Cl)c2)cc1,inactive,
5.60,O=C(Nc1ccc(Cl)c(Cl)c1)Nc1ccc(Cl)c(C(F)(F)F)c1,,Activity [2]: 26.6%; pIC50 [3]: 5.82; Activity [5]: 11.6%
5.36,O=C(Nc1ccc(Cl)c(Cl)c1)Nc1ccc(Cl)c(Cl)c1,,pIC50 [3]: 5.66; Activity [8]: 52.5%; Activity [7]: 9.3%; Activity [6]: 32.2%
,O=C1N(c2ccc(Cl)c(Cl)c2)CCN1c1ccc(Cl)c(C(F)(F)F)c1,inactive,
4.90,Cc1ccc(NC(=O)Nc2ccc(Cl)c(Cl)c2)cc1Cl,,
,Cc1ccc(NC(=O)Nc2ccc(Cl)c(Cl)c2)cc1,inactive,
5.00,O=C(Nc1cccc(Cl)c1)Nc1ccc(Cl)c(Cl)c1,,
,O=C(Nc1ccc(Cl)c(Cl)c1)NN1CCN(c2ccccc2)CC1,inactive,
5.02,O=C(Nc1ccc(Cl)c(Cl)c1)Nc1ccc(N2CCOCC2)c(C(F)(F)F)c1,,pIC50 [3]: 5.08; Activity [7]: 3.4%; Activity [6]: 18.8%
,COc1ccc(NC(=O)Nc2ccc(Cl)c(Cl)c2)cc1,inactive,
,O=C(Nc1ccc(Cl)c(Cl)c1)NC12CC3CC(CC(C3)C1)C2,inactive,
4.65,O=C(Nc1ccc(Cl)c(Cl)c1)Nc1cccc2cnccc12,,
,O=C(Nc1ccc(Cl)c(Cl)c1)NC1CCCCC1,inactive,
,O=C1N(c2ccc(Cl)c(Cl)c2)C(O)C(O)N1c1ccc(Cl)c(C(F)(F)F)c1 (stereo not drawn),inactive,
4.95,O=C(Nc1ccc(Cl)c(Cl)c1)Nc1cnc(Cl)c(Cl)c1,,
4.65,O=C(Nc1ccc(N2CCOCC2)c(C(F)(F)F)c1)Nc1ccc(N2CCOCC2)c(C(F)(F)F)c1,,
